From the RNAGym collection of RNA variant scans (doi:10.1038/s41586-018-0170-7)

B1: tRNA (parent)
chain: GUUCCGUUGGCGUAAUGGUAACGCGUCUCCCUCCUAAGGAGAAGACUGCGGGUUCGAGUCCCGUACGGAACG

Variants of: B1
Test: yeast fitness, log relative to wild type (ln ratio); higher = fitter; tRNA-Arg(CCU), competitive growth, 37 C, 1 M NaCl
Method in brief: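 Variants were counted by 125 bp paired-end Illumina sequencing after pools of a combinatorial tRNA-Arg(CCU) library, held on a HIS3 centromeric plasmid in BY4742 lacking the chromosomal gene, grew ~6.5 generations (~26.5 h) in SC-HIS 1M NaCl at 37 °C. Each genotype's fitness is the natural log of its generations relative to the wild type's. Generations were OD-scaled log2 output/input frequencies, inverse-variance weighted over replicates.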

Variant	yeast fitness (ln)
G6U A43C A69G A70U C71U	-0.447
U2C G6U C27U A43C C66U A70U	-0.156
G1A G6U C27U C66A A69G A70G C71U	-0.31
U2G C27U C46U	-0.0742
U2C G6A C27U A43C C66U A69G A70G C71U	-0.293
G6U C27U C46U C66U A70G	-0.207
G1A U2C G6A A43C C46U C66U A69G A70U	-0.0607
U2G G6U A43C C46U C66U A70U	-0.263
G1A G6A A43C C46U C66A A70U C71U	-0.171
U2G G6U C46U C66U	-0.131
G1A A43C C46U	-0.059
G1A U2C G6A C27U A70G C71U	-0.273
U2C G6U C27U C66A A70U C71U	-0.26
U2G G6U A43C C46U C66U A69G C71U	-0.487
U2C G6U C27U C66U C71U	-0.265
G1A U2G C27U A43C C46U C66U A70G C71U	-0.318
G1A G6U C27U A69G A70G	-0.379
U2C A43C C46U C66A A70G	-0.058
U2G G6U C27U C46U A69G A70G	-0.191
G1A G6U A43C C46U A69G A70G C71U	-0.321
G1A G6U C27U A43C C46U C66A	-0.168

Variant	yeast fitness (ln)
C27U A43C C46U C66U A70U C71U	-0.333
U2G C27U A43C C46U C66U	-0.146
G6A C27U A43C C46U C66A A70G C71U	-0.296
G1A U2C C46U A70U C71U	-0.0299
G1A U2G G6U C27U A43C C46U C66U A70G	-0.564
G1A G6U C46U C66A A69G A70G C71U	-0.162
G1A U2G C46U C66U A70U C71U	-0.185
G1A U2G G6U C27U A43C C46U A70G C71U	-0.426
G1A A43C C46U A69G C71U	-0.0151
U2C G6A A43C C46U C66A A70G C71U	-0.108
G1A U2C G6U A69G A70U	-0.152
G1A C27U C46U C66A A69G A70G C71U	-0.193
G1A G6A C27U A43C C46U A70G	-0.285
U2G G6U C46U A70G	-0.104
G6A C27U A43C C46U C66U A69G	-0.188
G6A C27U A43C C46U C66U A70G C71U	-0.213
G1A U2G G6A C27U A43C C66U A70U	-0.236
U2G A43C C46U C66A A69G A70G	-0.186
G6U C46U C66A A70U C71U	-0.394
G1A C27U C46U C66A A70G	-0.213
U2C G6U A43C C46U C66A A69G A70G	-0.0147

Variant	yeast fitness (ln)
G1A G6U C27U C46U A70G	-0.191
U2C A43C C46U C66U A69G A70U	-0.191
G6A C46U A69G A70G C71U	-0.146
C27U A43C C46U C66U A70G C71U	-0.206
G6U C27U A43C C46U C66A A69G A70G	-0.471
G1A U2G C46U C66U A69G C71U	-0.318
G1A U2G C46U C66A A70G	-0.152
G1A G6U C27U A43C C66U A69G A70G C71U	-0.497
G1A C27U C66U A70U C71U	-0.342
G1A U2G G6A A43C C66U A70U	-0.434
G6U C46U C66U A69G C71U	-0.594
G1A A43C C46U C66U A70G	-0.1
G1A U2G C27U A69G	-0.145
G1A U2G C46U	-0.0473
G1A U2G C27U A69G A70G	-0.242
G1A U2C A43C C46U A69G A70G	-0.0565
U2G C27U C46U C66A A69G A70U C71U	-0.383
G1A A43C C46U A69G A70U	-0.0688
G1A G6A A70G C71U	-0.115
U2C A43C C66U A70U C71U	-0.424
G1A U2G G6U C27U C66U A69G C71U	-0.425

Variant	yeast fitness (ln)
G1A U2C G6A A43C A70G C71U	-0.13
G1A G6U A43C C66U A69G C71U	-0.587
G1A C27U A43C C46U C66A A69G A70U C71U	-0.415
G1A U2G C66U A69G A70G	-0.243
U2C G6A C27U A70G C71U	-0.282
G1A G6U C27U A43C C66A A70U	-0.264
U2C G6U C46U A70U	-0.0445
U2G G6A A43C C66U A70U C71U	-0.49
U2C G6U C27U A43C A70U	-0.2
G1A U2G C27U C66U A69G A70G C71U	-0.416
G1A U2G G6U A43C C46U C66A A69G A70U	-0.256
G1A U2G G6A C66A A69G A70G C71U	-0.257
U2G G6A C27U A43C A70G	-0.186
U2C G6U C27U C66U A70G	-0.215
G1A C27U A43C C66A A70G C71U	-0.35
C46U	0.0114
A43C C46U A69G A70G	-0.0166
U2G C27U A43C C46U C66U A70G	-0.161
U2C G6A C66U A69G A70G	-0.0273
G1A G6U C46U C66A A69G A70U C71U	-0.341
U2G G6A C27U C46U C66U A70U	-0.01
